Measurements reported in ChEMBL document CHEMBL4706687, “Synthesis and Pharmacological Evaluation of Novel Non-nucleotide Purine Derivatives as P2X7 Antagonists for the Treatment of Neuroinflammation” (J Med Chem, 2021).
Activity calls are given as the source filed them. No cut-off for these calls is given here.

Key:
[1] = molecular target: T1, P2X purinoceptor 2 (Rattus norvegicus) (UniProt P49653); test: Antagonist activity at rat P2X2 receptor expressed in Xenopus laevis oocytes assessed as reduction in ATP-induced channel currents at 100 uM by TEVC electrophysiology assay relative to control; format: cell-based; details: Oocyte
T1 sequence (whole entry): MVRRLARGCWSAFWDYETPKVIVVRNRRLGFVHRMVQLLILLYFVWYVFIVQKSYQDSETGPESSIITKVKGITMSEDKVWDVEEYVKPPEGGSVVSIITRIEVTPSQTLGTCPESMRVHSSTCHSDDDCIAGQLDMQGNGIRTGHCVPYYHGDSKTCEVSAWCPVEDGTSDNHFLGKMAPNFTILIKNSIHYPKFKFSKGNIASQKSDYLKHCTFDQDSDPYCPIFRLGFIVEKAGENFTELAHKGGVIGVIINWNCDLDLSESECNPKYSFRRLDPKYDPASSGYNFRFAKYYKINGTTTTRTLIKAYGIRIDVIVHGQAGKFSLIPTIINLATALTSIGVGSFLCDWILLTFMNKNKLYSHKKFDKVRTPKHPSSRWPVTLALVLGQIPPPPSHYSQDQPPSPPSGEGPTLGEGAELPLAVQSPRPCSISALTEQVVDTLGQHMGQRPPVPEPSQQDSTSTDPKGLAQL
In short: (§1)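 Two-electrode voltage clamp at −70 mV in low divalent-cation solution, oocytes incubated 1–2 days at 16–18 °C after 50 nL cRNA injection: rP2X1 and rP2X4 at 0.5 mg/mL, rP2X2 0.1 mg/mL, rP2X7 25 μg/mL. ATP 10 μM for rP2X1 and rP2X2, 30 μM for rP2X4 and rP2X7. Compound applied 3 min without perfusion. Currents normalized to control; three oocytes from two frogs.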

[2] = tested on: Peritoneal macrophage; test: Inhibition of Il-1beta production in LPS-stimulated C57BL/6 mouse peritoneal macrophages pre-incubated for 15 mins followed by ATP addition for 30 mins by ELISA method; format: functional, tissue-based; details: time 45.0 min
In short: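 Thioglycolate-elicited peritoneal macrophages from 6–8-week male C57BL/6 mice, 3 × 10⁵ cells/well. Primed 4 h with LPS 1 μg/mL (E. coli 026:B6), then serum-free DMEM with compound for 15 min, then ATP for 30 min. Supernatant IL-1β measured by ELISA, expressed as percent of ATP-only control. Triplicates from three mice.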

[3] = molecular target: T2, P2X purinoceptor 7 (Homo sapiens) (UniProt Q99572); test: Antagonist activity at human P2X7 receptor expressed in HEK293 cells assessed as reduction in benzoyl-ATP-induced YO-PRO-1 dye uptake at 10 uM pre-incubated for 20 mins before YO-PRO-1 addition and measured after 25 mins by fluorescence plate reader analysis relative to control; format: cell-based; details: filed as antagonist, time 45.0 min
T2 sequence (whole entry): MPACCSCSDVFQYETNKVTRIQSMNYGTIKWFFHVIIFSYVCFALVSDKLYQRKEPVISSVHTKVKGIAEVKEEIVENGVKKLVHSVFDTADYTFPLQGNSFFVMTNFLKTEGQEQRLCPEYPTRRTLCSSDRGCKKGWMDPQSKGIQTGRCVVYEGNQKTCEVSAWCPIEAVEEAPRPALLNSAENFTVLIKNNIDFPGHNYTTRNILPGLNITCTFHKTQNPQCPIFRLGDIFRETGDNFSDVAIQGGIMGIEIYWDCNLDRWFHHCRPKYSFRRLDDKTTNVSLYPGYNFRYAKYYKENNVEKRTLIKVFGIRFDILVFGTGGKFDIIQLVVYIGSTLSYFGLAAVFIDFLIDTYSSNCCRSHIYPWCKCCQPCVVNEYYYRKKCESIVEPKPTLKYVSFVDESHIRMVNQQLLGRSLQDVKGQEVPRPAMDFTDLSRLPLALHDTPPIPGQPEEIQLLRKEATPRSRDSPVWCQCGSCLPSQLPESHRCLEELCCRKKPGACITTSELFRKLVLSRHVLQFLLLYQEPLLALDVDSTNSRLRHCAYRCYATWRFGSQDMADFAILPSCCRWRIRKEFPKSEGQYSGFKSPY
In short: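 Stably transfected hP2X7-HEK293 cells, 48 h after seeding, in Mg²⁺-free Krebs-HEPES (0.2 mM CaCl₂, pH 7.4). Compound preincubation 20 min, then YO-PRO-1 2 μM, then BzATP 30 μM. Fluorescence at 485/520 nm read for 25 min. Each well normalized to Fmax (0.5% Triton X-100) and Fmin (2 M MnCl₂): F = (Fx − F0)/(Fmax − Fmin). Triplicates from three cultures. IC50 is the concentration halving BzATP-induced uptake.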

[4] = molecular target: T3, P2X purinoceptor 1 (Rattus norvegicus) (UniProt P47824); test: Antagonist activity at rat P2X1 receptor expressed in Xenopus laevis oocytes assessed as reduction in ATP-induced channel currents at 100 uM by TEVC electrophysiology assay relative to control; format: cell-based; details: Oocyte; in short: as §1
T3 sequence (whole entry): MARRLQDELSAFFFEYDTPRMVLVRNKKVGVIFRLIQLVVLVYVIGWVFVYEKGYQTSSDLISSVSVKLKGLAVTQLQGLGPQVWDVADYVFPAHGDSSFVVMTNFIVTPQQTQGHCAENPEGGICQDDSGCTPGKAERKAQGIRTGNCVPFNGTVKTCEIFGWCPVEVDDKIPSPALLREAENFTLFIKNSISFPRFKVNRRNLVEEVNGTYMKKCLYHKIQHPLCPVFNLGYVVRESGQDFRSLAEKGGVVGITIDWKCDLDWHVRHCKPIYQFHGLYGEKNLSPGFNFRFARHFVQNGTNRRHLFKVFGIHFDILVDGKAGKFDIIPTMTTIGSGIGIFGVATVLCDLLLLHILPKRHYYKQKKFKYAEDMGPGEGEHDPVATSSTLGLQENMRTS

[5] = molecular target: T2, P2X purinoceptor 7 (Homo sapiens); test: (§2) Antagonist activity at human P2X7 receptor expressed in HEK293 cells assessed as reduction in benzoyl-ATP-induced intracellular Ca2+ level by Fura-2 dye based fluorescence assay; format: cell-based; details: filed as antagonist
In short: (§3)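 hP2X7-HEK293 cells 24–48 h after seeding, loaded with Fura-2-AM 8 μM for 1 h, then washed in Mg²⁺-free Tyrode (2 mM CaCl₂, pH 7.4) for 15–30 min with compound present. Excitation 340/380 nm, emission 520 nm. Basal recording, then BzATP injected (100 μM final). [Ca²⁺]c from Grynkiewicz equation. Blockade as percent of BzATP peak in Tyrode-only wells; triplicates.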

[6] = molecular target: T4, P2X purinoceptor 7 (Homo sapiens, UniProt Q99572); test: as §2; format: cell-based; in short: as §3
T4 sequence (Q99572 whole entry): T2 sequence (whole entry)

inhibition [1]: inactive
inhibition [3]: 63%
inhibition [4]: inactive
inhibition [5]: Dose-dependent effect
IC50 [6]: 13.7 µM
Compound: O=C(Cn1cnc2c(Cl)ncnc21)c1ccc(Cl)cc1Cl
inhibition [2]: Dose-dependent effect
